Reference: ChEMBL document CHEMBL1926621, “New potent 5-HT(2A) receptor ligands containing an N'-cyanopicolinamidine nucleus: Synthesis and in vitro pharmacological evaluation” (Eur J Med Chem, 2012)

Key:
[1] = molecular target: T1, Adrenergic receptor alpha-2 (Rattus norvegicus, UniProt P22086+P19328+P22909); test: Displacement of [3H]yohimbine from rat brain cortex adrenergic alpha2 receptor after 30 mins by liquid scintillation counting
T1 sequence (P22086 whole entry): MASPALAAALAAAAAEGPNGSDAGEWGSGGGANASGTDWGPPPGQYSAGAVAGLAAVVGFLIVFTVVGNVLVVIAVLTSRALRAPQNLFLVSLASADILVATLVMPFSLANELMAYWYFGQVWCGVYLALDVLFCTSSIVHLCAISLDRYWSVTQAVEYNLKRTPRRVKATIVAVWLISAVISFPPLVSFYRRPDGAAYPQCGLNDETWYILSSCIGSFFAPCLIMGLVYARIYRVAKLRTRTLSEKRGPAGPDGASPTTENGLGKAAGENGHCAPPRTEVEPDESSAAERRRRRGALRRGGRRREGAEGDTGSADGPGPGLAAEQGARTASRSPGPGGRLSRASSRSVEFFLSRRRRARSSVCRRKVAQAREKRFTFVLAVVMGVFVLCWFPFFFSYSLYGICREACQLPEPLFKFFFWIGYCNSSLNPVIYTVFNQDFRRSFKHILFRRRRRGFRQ
T1 sequence (P19328 whole entry): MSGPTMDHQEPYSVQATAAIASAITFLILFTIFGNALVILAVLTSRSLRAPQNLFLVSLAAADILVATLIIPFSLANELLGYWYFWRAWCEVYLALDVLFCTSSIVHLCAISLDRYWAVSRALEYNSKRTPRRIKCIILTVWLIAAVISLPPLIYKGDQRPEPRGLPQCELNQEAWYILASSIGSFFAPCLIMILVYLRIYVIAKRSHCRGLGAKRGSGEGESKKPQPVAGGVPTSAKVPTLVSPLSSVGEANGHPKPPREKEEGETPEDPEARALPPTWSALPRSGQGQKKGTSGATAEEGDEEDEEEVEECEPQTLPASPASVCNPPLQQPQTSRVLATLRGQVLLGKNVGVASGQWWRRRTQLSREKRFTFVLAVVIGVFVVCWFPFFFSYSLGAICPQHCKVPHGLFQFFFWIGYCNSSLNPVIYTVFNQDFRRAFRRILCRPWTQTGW
T1 sequence (P22909 whole entry): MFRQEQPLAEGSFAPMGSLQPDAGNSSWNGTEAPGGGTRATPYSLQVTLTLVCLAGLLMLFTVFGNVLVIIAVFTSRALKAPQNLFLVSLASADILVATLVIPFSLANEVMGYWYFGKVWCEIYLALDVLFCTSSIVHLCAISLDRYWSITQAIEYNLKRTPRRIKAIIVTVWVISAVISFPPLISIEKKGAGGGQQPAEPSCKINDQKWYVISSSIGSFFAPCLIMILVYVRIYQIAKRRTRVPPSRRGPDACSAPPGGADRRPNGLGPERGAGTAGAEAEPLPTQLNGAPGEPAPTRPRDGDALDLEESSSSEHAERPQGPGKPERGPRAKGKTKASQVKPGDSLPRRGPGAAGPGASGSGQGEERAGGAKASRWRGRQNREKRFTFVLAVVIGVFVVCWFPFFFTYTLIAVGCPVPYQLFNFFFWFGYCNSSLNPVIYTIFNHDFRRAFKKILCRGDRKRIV
Method in brief: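 Cortex homogenized in 5 mM Tris-HCl, 5 mM EDTA pH 7.3, spun three times at 50,000 g, resuspended in 50 mM Tris-HCl, 0.5 mM EDTA pH 7.5. [3H]yohimbine 1 nM final, 10 mg fresh tissue, 30 min at 25 °C. Phentolamine defined nonspecific binding. Ki by Cheng-Prusoff.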

[2] = molecular target: 5-hydroxytryptamine receptor 2A (Rattus norvegicus) (UniProt P14842); test: Displacement of [3H]ketanserin from Sprague-Dawley rat brain cortex serotonin 5-HT2A receptor at 0.00001 uM after 15 mins by liquid scintillation counting
[3] = molecular target: 5-hydroxytryptamine receptor 2A (Rattus norvegicus) (UniProt P14842); test: Displacement of [3H]ketanserin from Sprague-Dawley rat brain cortex serotonin 5-HT2A receptor at 0.0000001 uM after 15 mins by liquid scintillation counting
[4] = molecular target: 5-hydroxytryptamine receptor 2A (Rattus norvegicus) (UniProt P14842); test: Displacement of [3H]ketanserin from Sprague-Dawley rat brain cortex serotonin 5-HT2A receptor at 0.001 uM after 15 mins by liquid scintillation counting

Sequence of 5-hydroxytryptamine receptor 2A (Rattus norvegicus) (P14842 whole entry): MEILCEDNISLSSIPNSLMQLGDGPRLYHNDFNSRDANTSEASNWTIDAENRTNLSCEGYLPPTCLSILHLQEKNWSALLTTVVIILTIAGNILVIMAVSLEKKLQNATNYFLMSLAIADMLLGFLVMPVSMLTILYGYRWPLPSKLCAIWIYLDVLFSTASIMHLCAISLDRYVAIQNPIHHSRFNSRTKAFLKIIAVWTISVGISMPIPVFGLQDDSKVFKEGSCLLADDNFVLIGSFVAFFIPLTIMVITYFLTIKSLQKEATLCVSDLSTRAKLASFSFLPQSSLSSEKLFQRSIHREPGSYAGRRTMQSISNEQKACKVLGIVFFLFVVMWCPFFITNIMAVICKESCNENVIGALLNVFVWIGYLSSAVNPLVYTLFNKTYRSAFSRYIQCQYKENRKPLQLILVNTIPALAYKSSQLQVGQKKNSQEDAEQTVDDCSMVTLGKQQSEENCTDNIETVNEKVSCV

SMILES | Ki [1] | inhibition [2] | inhibition [3] | inhibition [4]
N#C/N=C(\NCCCN1CCN(c2ccccn2)CC1)c1ccccn1 | > 10000 nM |  |  | 
N#C/N=C(\NCCCN1CCN(c2cccc(C(F)(F)F)c2)CC1)c1ccccn1 | > 10000 nM | 62.8% | 34.9% | 85.9%
Cc1cccc(N2CCN(CCCN/C(=N\C#N)c3ccccn3)CC2)c1C | 318 nM |  |  | 
N#C/N=C(\NCCCN1CCN(c2ncccn2)CC1)c1ccccn1 |  | 44.3% | 24.2% | 70.4%
CCOc1ccccc1N1CCN(CCCN/C(=N\C#N)c2ccccn2)CC1 | 571 nM |  |  | 
COc1ccccc1N1CCN(CCCN/C(=N\C#N)c2ccccn2)CC1 | 245 nM | 65.9% | 21.9% | 95.1%
